Experimental data from PMC7113852 (Antiviral Research, 2018).
Read-outs that look alike come from different tables or passages of the source.

Experiments:
[1] = system: RVFV (rRVFVΔNSs::Katushka); assay: microbe, parasite or virus in culture; assay type: cell-based, Rift Valley fever virus; settings: for EC50: Rift Valley fever virus, A549, read-out: EC50 other
[2] = in vitro; settings: human
[3] = system: ZIKV FB-GWUH-2016 strain; assay: Viability and death of ZIKV-infected RPE cells; assay type: cell-based, Zika virus; settings: for SI (minimal selectivity index, CC50/EC50): ZIKV, RPE cells; for EC50: Zika virus, RPE
[4] = system: ZIKV FB-GWUH-2016 strain; assay: ZIKV titer from compound-treated RPE cells, plaque assay on Vero-E6 cells; assay type: cell-based, Zika virus; settings: for antiviral activity in repeat experiments: ZIKV, RPE cells, repeated CTG, CTxG and virus titration; for EC50: Zika virus, read-out: EC50 other
How it was run: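 Medium for ZIKV infection: DMEM-F12 with 2% FBS, 2 mM L-glutamine, 0.25% sodium bicarbonate and 50 U/ml PenStrep, applied after 24 h growth of ~4 × 10^4 RPE cells/well. Test compound added in seven three-fold dilutions from 30 μM; infection at MOI 1. Media harvested at cytopathic effect (typically 24–72 hpi), serially diluted in PBS, plaque-titrated on Vero-E6 (PFU/ml). EC50 from variable-slope non-linear regression or Hill fit.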

[5] = in vitro; settings: human; remark: listed apart in the source
[6] = system: EV1; assay: microbe, parasite or virus in culture; assay type: cell-based, Echovirus 1; settings: for EC50: Enterovirus B, RPE, read-out: EC50 CTxG
[7] = system: EV1; assay: microbe, parasite or virus in culture; assay type: cell-based, Echovirus 1; settings: for EC50: Enterovirus B, read-out: EC50 other
[8] = system: CHIKV-2SG-NanoLuc; assay: microbe, parasite or virus in culture; assay type: cell-based, Chikungunya virus
[9] = system: CHIKV-2SG-NanoLuc; assay: microbe, parasite or virus in culture; assay type: cell-based, Chikungunya virus; remark: listed apart in the source
[10] = system: RRV-2SG-NanoLuc; assay: microbe, parasite or virus in culture; assay type: cell-based, Ross River virus
[11] = system: RRV-2SG-NanoLuc; assay: microbe, parasite or virus in culture; assay type: cell-based, Ross River virus; remark: listed apart in the source
[12] = system: HIV-1; assay: HIV-1 infection of TZM-bl cells, firefly luciferase under HIV-1 LTR promoter; assay type: cell-based, Human immunodeficiency virus 1; settings: for validation of anti-HIV-1 hit: validation experiment; for EC50: Human immunodeficiency virus 1, TZM-bl, read-out: EC50 other
[13] = in vitro; settings: human; remark: listed apart in the source

For `Nc1ncn([C@@H]2O[C@H](CO)[C@@H](O)[C@H]2O)c(=O)n1` [Azacitidine], the “SI (minimal selectivity index, CC50/EC50)” value [1] was >9, the “screen hit against RVFV” value [1] was “identified” and the EC50 [1] was 11.4 µM. For the same compound, the CC50 [2] was > 100 µM.

With `Nc1ncnc2c([C@@H]3N[C@H](CO)[C@@H](O)[C@H]3O)c[nH]c12` [BCX4430] the “SI (minimal selectivity index, CC50/EC50)” value [3] was >2, the EC50 ([3]; read-out: EC50 CTG) was 18.5 µM and the EC50 ([3]; read-out: EC50 CTxG) was 2.96 µM. For the same compound, the “antiviral activity in repeat experiments” value [4] was “confirmed antiviral activity”, the EC50 [4] was 13.1 µM and the CC50 ([5]; CC50 CTG) was > 30 µM. For the same compound, the CC50 ([5]; CC50 CTxG) was > 30 µM.

For `Cc1ccc2c(c1)c1c3n2CCNC3CCC1` (stereo not shown) [Pirlindole], the “SI (minimal selectivity index, CC50/EC50)” value [6] was 11, the EC50 [6] was 2.71 µM and the “antiviral activity in repeat experiments” value [7] was “confirmed antiviral activity”. For the same compound, the EC50 [7] was 8.92 µM, the CC50 ([5]; CC50 CTG) was 28.5 µM and the CC50 ([5]; CC50 CTxG) was > 30 µM.

With `COc1c(C)c2c(c(O)c1C/C=C(\C)CCC(=O)O)C(=O)OC2` [Mycophenolic acid] the “SI (minimal selectivity index, CC50/EC50)” value ([8]; CHIKV, RPE cells) was >333, the EC50 ([8]; Chikungunya virus, RPE, read-out: EC50 CTxG) was 0.08 µM and the “antiviral activity in repeat experiments” value [9] was “confirmed antiviral activity”. For the same compound, the EC50 ([9]; Chikungunya virus, RPE, read-out: EC50 other) was 0.09 µM, the “SI (minimal selectivity index, CC50/EC50)” value [10] was >9 and the EC50 ([10]; Ross River virus, RPE, read-out: EC50 CTG) was 3.19 µM. For the same compound, the “antiviral activity in repeat experiments” value [11] was “confirmed antiviral activity”, the EC50 ([11]; Ross River virus, RPE, read-out: EC50 other) was 0.86 µM and the CC50 ([5]; CC50 CTG) was > 30 µM. For the same compound, the CC50 ([5]; CC50 CTxG) was > 30 µM.

For `CN[C@H](CC(C)C)C(=O)N[C@H]1C(=O)N[C@@H](CC(N)=O)C(=O)N[C@H]2C(=O)N[C@H]3C(=O)N[C@H](C(=O)N[C@H](C(=O)O)c4cc(O)cc(O)c4-c4cc3ccc4O)[C@H](O[C@H]3C[C@](C)(N)[C@@H](O)[C@H](C)O3)c3ccc(c(Cl)c3)Oc3cc2cc(c3O[C@@H]2O[C@H](CO)[C@@H](O)[C@H](O)[C@H]2O[C@H]2C[C@](C)(NCc3ccc(-c4ccc(Cl)cc4)cc3)[C@@H](O)[C@H](C)O2)Oc2ccc(cc2Cl)[C@H]1O` [Oritavancin], the “screen hit against RVFV” value [1] was “identified”, the EC50 [1] was 4.49 µM and the CC50 [2] was 75.8 µM.

For `CC(C)c1nc(CN(C)C(=O)N[C@H](C(=O)N[C@@H](Cc2ccccc2)C[C@H](O)[C@H](Cc2ccccc2)NC(=O)OCc2cncs2)C(C)C)cs1` [Ritonavir], the “screen hit against RVFV” value [1] was “identified” and the EC50 [1] was 26.8 µM.

For `CN(C)c1ccc(O)c2c1C[C@H]1C[C@H]3[C@H](N(C)C)C(O)=C(C(N)=O)C(=O)[C@@]3(O)C(O)=C1C2=O` [Minocycline], the “primary screen hit against HIV-1” value ([12]; HIV-1, TZM-bl cells) was “anti-HIV-1 agents”, the “validation of anti-HIV-1 hit” value ([12]; HIV-1, TZM-bl cells) was “confirmed” and the EC50 [12] was 6.84 µM. For the same compound, the “SI (minimal selectivity index, CC50/EC50)” value [1] was >11, the “screen hit against RVFV” value [1] was “identified” and the EC50 [1] was 9.52 µM.

In the case of `CO[C@H]1C[C@@H]2CC[C@@H](C)[C@@](O)(O2)C(=O)C(=O)N2CCCC[C@H]2C(=O)O[C@H]([C@H](C)C[C@@H]2CC[C@@H](O)[C@H](OC)C2)CC(=O)[C@H](C)/C=C(\C)[C@@H](O)[C@@H](OC)C(=O)[C@H](C)C[C@H](C)/C=C/C=C/C=C/1C` [Rapamycin], the “SI (minimal selectivity index, CC50/EC50)” value ([12]; HIV-1, TZM-bl cells) is reported as >1, the “primary screen hit against HIV-1” value ([12]; HIV-1, TZM-bl cells) is reported as “anti-HIV-1 agents” and the “validation of anti-HIV-1 hit” value ([12]; HIV-1, TZM-bl cells) is reported as “confirmed”. The EC50 [12] was 18.9 µM and the CC50 [13] was > 30 µM.

In the case of `Cc1cccc(C)c1OCC(=O)N[C@@H](Cc1ccccc1)[C@@H](O)C[C@H](Cc1ccccc1)NC(=O)[C@H](C(C)C)N1CCCNC1=O` [Lopinavir], the “SI (minimal selectivity index, CC50/EC50)” value [3] is reported as >1, the EC50 ([3]; read-out: EC50 CTG) is reported as 12 µM and the “antiviral activity in repeat experiments” value [4] is reported as “confirmed antiviral activity”. The EC50 [4] was 24.1 µM, the CC50 ([5]; CC50 CTG) was > 30 µM and the CC50 ([5]; CC50 CTxG) was > 30 µM.

In the case of `CCCCOc1cc(C(=O)NCCN(CC)CC)c2ccccc2n1` [Dibucaine], the “SI (minimal selectivity index, CC50/EC50)” value [6] is reported as >15, the EC50 [6] is reported as 2.05 µM and the “antiviral activity in repeat experiments” value [7] is reported as “confirmed antiviral activity”. For the same compound, the EC50 [7] was 0.96 µM, the CC50 ([5]; CC50 CTG) was > 30 µM and the CC50 ([5]; CC50 CTxG) was > 30 µM.
